IC50 data for 38 compounds are collected here from paper PMC9893515 (Bioorganic chemistry, 2021).

The target in one experiment is T1, recombinant human TDP2 (Homo sapiens, UniProt O95551).
T1 sequence (O95551 1-362): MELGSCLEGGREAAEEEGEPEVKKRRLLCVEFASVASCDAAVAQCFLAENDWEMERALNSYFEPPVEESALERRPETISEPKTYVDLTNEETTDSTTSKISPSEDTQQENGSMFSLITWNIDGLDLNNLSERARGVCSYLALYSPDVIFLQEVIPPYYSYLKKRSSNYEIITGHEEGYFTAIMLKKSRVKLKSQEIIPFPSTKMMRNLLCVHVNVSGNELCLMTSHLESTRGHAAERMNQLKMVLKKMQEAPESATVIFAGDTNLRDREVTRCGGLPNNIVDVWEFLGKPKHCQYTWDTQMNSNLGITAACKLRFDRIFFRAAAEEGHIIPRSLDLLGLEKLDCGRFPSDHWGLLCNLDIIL
The experiment is described as follows: Recombinant TDP2 assay. It counts as biochemical.
Details: not given
The gist of the method: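 Human recombinant TDP2 (25 pM) with 1 nM 18-mer 5'-phosphotyrosyl ssDNA, 3'-α32P-cordycepin-labelled. Reaction ran 15 min at room temperature in Tris-HCl pH 7.5, KCl, MgCl2, EDTA, DTT, BSA and Tween 20. Stopped with formamide loading buffer, then 16% denaturing PAGE and phosphorimaging densitometry of product. […] IC50 is 50% enzyme inhibition.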
By IC50 is commonly meant the concentration that gives 50% inhibition. With `CCOC(=O)c1c(C)oc2c1C(=O)c1ccccc1C2=O` [Compound 11, Ethyl 2-methyl-4,9-dioxo-4,9-dihydronaphtho[2,3-b]furan-3-carboxylate], the IC50 was greater than 111 µM. Take `CCOC(=O)c1c(C)oc2c1C(=O)c1cnccc1C2=O` [Compound 12, Ethyl 2-methyl-4,9-dioxo-4,9-dihydrofuro[2,3-g]isoquinoline-3-carboxylate]: the IC50 is 32 ± 3.2 µM. On to `CCOC(=O)c1c(C)oc2c1C(=O)c1ccncc1C2=O` [Compound 13, Ethyl 2-methyl-4,9-dioxo-4,9-dihydrofuro[3,2-g]isoquinoline-3-carboxylate], for which the IC50 is greater than 111 µM. `CCOC(=O)c1c(C)oc2c1C(=O)c1nccnc1C2=O` [Compound 14, Ethyl 7-methyl-5,9-dioxo-5,9-dihydrofuro[2,3-g]quinoxaline-8-carboxylate]: the IC50 amounted to 61 ± 43 µM.

With `CCOC(=O)c1c(C)oc2c1C(=O)c1nc3ccccc3cc1C2=O` [Compound 16, Ethyl 2-methyl-4,11-dioxo-4,11-dihydrofuro[2,3-b]acridine-3-carboxylate], the IC50 is greater than 111 µM.

As for `CCOC(=O)c1c(C)oc2c1C(=O)c1nc(Cl)ccc1C2=O` [Compound 19, Ethyl-6-chloro-2-methyl-4,9-dioxo-4,9-dihydrofuro[2,3-g]quinoline-3-carboxylate], the IC50 stood at 94 ± 29 µM. The same measure, in the same setting: the same measure for `CCOC(=O)c1c(C)oc2c1C(=O)c1ccc(Cl)nc1C2=O` [Compound 20, Ethyl-7-chloro-2-methyl-4,9-dioxo-4,9-dihydrofuro[3,2-g]quinoline-3-carboxylate]: greater than 111 µM; for `CCOC(=O)c1c(C)oc2c1C(=O)c1nc(C)ccc1C2=O` [Compound 21, Ethyl-2,6-dimethyl-4,9-dioxo-4,9-dihydrofuro[2,3-g]quinoline-3-carboxylate]: 21 ± 5.5 µM; for `CCOC(=O)c1c(C)oc2c1C(=O)c1ccc(C)nc1C2=O` [Compound 22, Ethyl-2,7-dimethyl-4,9-dioxo-4,9-dihydrofuro[3,2-g]quinoline-3-Carboxylate]: greater than 111 µM. On the same count and under the same terms, the same measure for `CCOC(=O)c1c(C)oc2c1C(=O)c1nc(N(C)C)ccc1C2=O` [Compound 23, Ethyl-6-(dimethylamino)-2-methyl-4,9-dioxo-4,9-dihydrofuro[2,3-g]quinoline-3-carboxylate]: 37 ± 7 µM. Turning to `CCOC(=O)c1c(C)oc2c1C(=O)c1nc(N3CCCCC3)ccc1C2=O` [Compound 24, Ethyl-2-methyl-4,9-dioxo-6-(piperidin-1-yl)-4,9-dihydrofuro[2,3-g]quinoline-3-carboxylate], the IC50 is 44 ± 2 µM. `CCOC(=O)c1c(C)oc2c1C(=O)c1nc(N3CCN(C)CC3)ccc1C2=O` [Compound 25, Ethyl-2-methyl-6-(4-methylpiperazin-1-yl)-4,9-dioxo-4,9-dihydrofuro[2,3-g]quinoline-3-carboxylate]: the IC50 is greater than 111 µM. On the same count and under the same terms, the same measure for `C#CCN(C)c1ccc2c(n1)C(=O)c1c(oc(C)c1C(=O)OCC)C2=O` [Compound 26, Ethyl-2-methyl-6-(methyl(prop-2-yn-1-yl)amino)-4,9-dioxo-4,9-dihydrofuro[2,3-g]quinoline-3-carboxylate]: greater than 111 µM.

`CCOC(=O)c1c(C)oc2c1C(=O)c1nc(-c3ccc(OC)cc3)ccc1C2=O` [Compound 27, Ethyl6-(4-methoxyphenyl)-2-methyl-4,9-dioxo-4,9-dihydrofuro[2,3-g]quinoline-3-carboxylate]: the concentration for half-maximal inhibition (IC50) is greater than 111 µM. `CCOC(=O)c1c(C)oc2c1C(=O)c1nc(-c3ccco3)ccc1C2=O` [Compound 28, Ethyl-6-(furan-2-yl)-2-methyl-4,9-dioxo-4,9-dihydrofuro[2,3-g]quinoline-3-carboxylate]: the IC50 was greater than 111 µM.

For `CCOC(=O)c1c(C)oc2c1C(=O)c1ccc(N(C)C)nc1C2=O` [Compound 30, Ethyl-7-(dimethylamino)-2-methyl-4,9-dioxo-4,9-dihydrofuro[3,2-g]quinoline-3-carboxylate], the IC50 is greater than 111 µM. On to `CCOC(=O)c1c(C)oc2c1C(=O)c1ccc(N3CCCCC3)nc1C2=O` [Compound 31, Ethyl-2-methyl-4,9-dioxo-7-(piperidin-1-yl)-4,9-dihydrofuro[3,2-g]quinoline-3-carboxylate], for which the IC50 is greater than 111 µM. Take `CCOC(=O)c1c(C)oc2c1C(=O)c1ncc(C)cc1C2=O` [Compound 33, Ethyl-2,7-dimethyl-4,9-dioxo-4,9-dihydrofuro[2,3-g]quinoline-3-carboxylate]: the IC50 was greater than 111 µM. With `CCOC(=O)c1c(C)oc2c1C(=O)c1nccc(-c3ccccc3[N+](=O)[O-])c1C2=O` [Compound 34, Ethyl-2-methyl-8-(2-nitrophenyl)-4,9-dioxo-4,9-dihydrofuro[2,3-g]quinoline-3-carboxylate], the IC50 was greater than 111 µM. The same measure, in the same setting: the same measure for `CCOC(=O)c1ccnc2c1C(=O)c1oc(C)c(C(=O)OCC)c1C2=O` [Compound 35, Diethyl-2-methyl-4,9-dioxo-4,9-dihydrofuro[2,3-g]quinoline-3,8-dicarboxylate]: 69 ± 3.1 µM; for `CCOC(=O)c1c(C)oc2c1C(=O)c1nccc(CC)c1C2=O` [Compound 36, Ethyl-8-ethyl-2-methyl-4,9-dioxo-4,9-dihydrofuro[2,3-g]quinoline-3-carboxylate]: 28 ± 1.3 µM; for `CCOC(=O)c1c(C(C)C)oc2c1C(=O)c1ncccc1C2=O` [Compound 39, Ethyl 2-isopropyl-4,9-dioxo-4,9-dihydrofuro[2,3-g]quinoline-3-carboxylate]: 25 ± 7.7 µM. For `CCOC(=O)c1c(C(C)C)oc2c1C(=O)c1cccnc1C2=O` [Compound 40, Ethyl 2-isopropyl-4,9-dioxo-4,9-dihydrofuro[3,2-g]quinoline-3-carboxylate], the 50% inhibitory concentration (IC50) is greater than 111 µM. As for `CCOC(=O)c1c(-c2ccccc2)oc2c1C(=O)c1ncccc1C2=O` [Compound 41, Ethyl 4,9-dioxo-2-phenyl-4,9-dihydrofuro[2,3-g]quinoline-3-carboxylate], the IC50 is 28 ± 6.4 µM. On to `CCOC(=O)c1c(-c2ccccc2)oc2c1C(=O)c1cccnc1C2=O` [Compound 42, Ethyl 4,9-dioxo-2-phenyl-4,9-dihydrofuro[3,2-g]quinoline-3-carboxylate], for which the IC50 was 47 ± 24 µM. Same read-out and setting: the same measure for `CCOC(=O)c1c(CBr)oc2c1C(=O)c1ncccc1C2=O` [Compound 43, Ethyl 2-(bromomethyl)-4,9-dioxo-4,9-dihydrofuro[2,3-g]quinoline-3-carboxylate]: 21 ± 5.5 µM; for `CCOC(=O)c1c(C(Br)Br)oc2c1C(=O)c1ncccc1C2=O` [Compound 44, Ethyl 2-(dibromomethyl)-4,9-dioxo-4,9-dihydrofuro[2,3-g]quinoline-3-carboxylate]: 27 ± 2.5 µM; for `CCOC(=O)c1c(CN2CCN(C(C)=O)CC2)oc2c1C(=O)c1ncccc1C2=O` [Compound 45, Ethyl 2-((4-acetylpiperazin-1-yl)methyl)-4,9-dioxo-4,9-dihydrofuro[2,3-g]qui noline-3-carboxylate]: 31 ± 4.2 µM. Regarding `CCOC(=O)c1c(CN2CCOCC2)oc2c1C(=O)c1ncccc1C2=O` [Compound 46, Ethyl 2-(morpholinomethyl)-4,9-dioxo-4,9-dihydrofuro[2,3-g]quinoline-3-ca rboxylate], the IC50 amounted to 22 ± 6.4 µM. For `CCOC(=O)c1c(CN2CCSCC2)oc2c1C(=O)c1ncccc1C2=O` [Compound 47, Ethyl 4,9-dioxo-2-(thiomorpholinomethyl)-4,9-dihydrofuro[2,3-g]quinoline3-carboxylate], the IC50 was determined as 31 ± 6.4 µM. Turning to `CCOC(=O)c1c(C=O)oc2c1C(=O)c1ncccc1C2=O` [Compound 49, Ethyl-2-formyl-4,9-dioxo-4,9-dihydrofuro[2,3-g]quinoline-3-carboxylate], the IC50 is 5.2 ± 4.1 µM. On the same count and under the same terms, the value for `CCOC(=O)c1noc2c1C(=O)c1cnccc1C2=O` [Compound 50, Ethyl-4,9-dioxo-4,9-dihydroisoxazolo[5,4-g]isoquinoline-3-carboxylate] was 5.4 ± 0.8 µM; that for `CCOC(=O)c1noc2c1C(=O)c1ccncc1C2=O` [Compound 51, Ethyl 4,9-dioxo-4,9-dihydroisoxazolo[4,5-g]isoquinoline-3-carboxylate] was 12 ± 2.4 µM.

`CC(C)(C)OC(=O)c1noc2c1C(=O)c1ncccc1C2=O` [Compound 54, Tert-butyl 4,9-dioxo-4,9-dihydroisoxazolo[5,4-g]quinoline-3-carboxylate]: the IC50 is 3.1 ± 0.43 µM. Regarding `CC(C)(C)OC(=O)c1noc2c1C(=O)c1cccnc1C2=O` [Compound 55, Tert-butyl 4,9-dioxo-4,9-dihydroisoxazolo[4,5-g]quinoline-3-carboxylate], the IC50 turned out to be 3.3 ± 0.65 µM. The same measure, in the same setting: the value for `O=C(OCCc1ccc(Cl)cc1)c1noc2c1C(=O)c1ncccc1C2=O` [Compound 56, 4-chlorophenethyl 4,9-dioxo-4,9-dihydroisoxazolo[5,4-g]quinoline-3-carboxylate] was 15 ± 1.3 µM; that for `O=C(OCCc1ccc(Cl)cc1)c1noc2c1C(=O)c1cccnc1C2=O` [Compound 57, 4-chlorophenethyl 4,9-dioxo-4,9-dihydroisoxazolo[4,5-g]quinoline-3-carboxylate] was 9.9 ± 2.2 µM.

Staying with this experiment, now noted: read-out: TDP2 inhibitory activity IC50; mean ± SD from at least three independent experiments; recombinant TDP2.
`CCOC(=O)c1noc2c1C(=O)c1nccnc1C2=O` [Compound 52, Ethyl-4,9-dioxo-4,9-dihydroisoxazolo[4,5-g]quinoxaline-3-carboxylate]: the IC50 is 9.3 ± 2.7 µM.
